# Measured values published in publication PMC3254253 (Bioorganic & Medicinal Chemistry, 2011).
# Experiments:
# CYP7A1 mRNA = experiment: Expression of CYP7A1 mRNA; format: cell-based; conditions: HepG2 cells, 50 μM, 6 h, DMEM with 10% FCS; fold of control (0.1% DMSO)
# Summary of the method: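 HepG2 cells were grown in DMEM with 10% FBS, 1% glutamine, penicillin/streptomycin and amphotericin B. They were then exposed in the same medium to test compound or positive control at 50 μM (DMSO 0.1% final) for 6 h. Total RNA (900 ng) was reverse-transcribed with oligo d(T)16 primers. SYBR Green qPCR measured CYP7A1, normalised to β2-microglobulin.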
# full length murine FXR = biological target: T1, full length murine FXR (Mus musculus, UniProt Q60641); experiment: FXR reporter gene; format: cell-based; conditions: HEK293 cells, increasing concentrations (0–100 μM)
# T1 sequence (Q60641 1-488): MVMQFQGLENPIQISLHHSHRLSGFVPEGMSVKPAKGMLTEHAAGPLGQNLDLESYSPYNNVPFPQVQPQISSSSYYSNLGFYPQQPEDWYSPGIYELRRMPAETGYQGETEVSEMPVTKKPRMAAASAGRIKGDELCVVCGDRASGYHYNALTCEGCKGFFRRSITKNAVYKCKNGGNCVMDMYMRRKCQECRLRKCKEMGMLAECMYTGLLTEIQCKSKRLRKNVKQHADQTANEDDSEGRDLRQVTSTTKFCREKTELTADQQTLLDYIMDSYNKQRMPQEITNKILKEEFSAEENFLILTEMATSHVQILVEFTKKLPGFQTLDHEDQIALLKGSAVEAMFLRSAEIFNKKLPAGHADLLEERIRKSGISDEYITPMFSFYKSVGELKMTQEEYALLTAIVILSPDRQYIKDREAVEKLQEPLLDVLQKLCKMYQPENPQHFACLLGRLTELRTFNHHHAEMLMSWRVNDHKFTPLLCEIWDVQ
# T1 sequence (P28700 1-467 partner): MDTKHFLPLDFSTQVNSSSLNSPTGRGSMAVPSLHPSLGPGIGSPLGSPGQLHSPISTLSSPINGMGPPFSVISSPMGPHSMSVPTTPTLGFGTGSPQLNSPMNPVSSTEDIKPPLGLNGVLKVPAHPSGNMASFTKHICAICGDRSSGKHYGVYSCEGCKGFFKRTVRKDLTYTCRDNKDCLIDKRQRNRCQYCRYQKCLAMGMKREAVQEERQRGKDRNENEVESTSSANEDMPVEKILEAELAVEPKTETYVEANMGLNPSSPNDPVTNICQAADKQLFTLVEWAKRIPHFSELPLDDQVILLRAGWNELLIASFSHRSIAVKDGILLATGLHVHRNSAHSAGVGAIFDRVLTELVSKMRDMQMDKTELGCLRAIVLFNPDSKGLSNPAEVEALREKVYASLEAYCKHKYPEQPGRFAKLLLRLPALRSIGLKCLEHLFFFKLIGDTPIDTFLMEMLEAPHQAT
SMILES,levels of CYP7A1 mRNA (CYP7A1 mRNA),FXR agonism in reporter assay (result in words) (full length murine FXR)
CCCCc1ccc([C@@H](CC(=O)c2ccccc2)c2ccccc2)cc1 [Compound 20],significantly decreased,dose–dependent FXR-agonism
COc1ccc(N2CCN(C[C@H](O)COc3cc4c(c5c3CCCC5)CCCC4)CC2)cc1 [Compound 19],significantly decreased,dose–dependent FXR-agonism
